Values after ≈ are worked out from the molar mass of the structure shown.
Assays:
[1] = tested on: Mycobacterium tuberculosis; experiment: Antimycobacterial activity against Mycobacterium tuberculosis H37Rv after 3 to 7 days by rapid direct susceptibility test; type: functional
How it was run: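 Two-fold DMSO dilutions, 0.0125 to 200 μg/mL for H37Rv and 0.062 to 128 μg/mL for the MDR strain (resistant to INH, RIF and ethambutol), mixed with suspension containing 4×10^-3 mg cells. Sealed plates incubated at 37 °C in a wet box. Growth was read visually under high magnification at 3 days and again 7 days later. MIC is the lowest concentration giving complete growth inhibition.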

[2] = Cytotoxicity against African green monkey Vero cells assessed as reduction in cell viability after 72 hrs by MTT assay; type: cell-based; settings: chlorocebus sabaeus
How it was run: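 VERO cells kept in MEM with Earle's salts + 10% FBS, 37 °C, 5% CO2; seeded 1×10^4 cells/well, recovered 24 h, then medium swapped for assay medium with compound (DMSO-dissolved, 1000 to 4 μg/mL) or drug-free. Viability by MTT after 72 h exposure; CC50 calculated by Bliss analysis.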

[3] = tested on: Mycobacterium tuberculosis; experiment: Potency index, ratio of gatifloxacin MIC90 to compound MIC90 for Mycobacterium tuberculosis H37Rv; type: functional
[4] = tested on: Mycobacterium tuberculosis; experiment: Potency index, ratio of rifampicin MIC90 to compound MIC90 for Mycobacterium tuberculosis H37Rv; type: functional

SMILES	MIC90 [1] [µg/mL]	CC50 at 72 h [2] [µg/mL]	Ratio [3]	Ratio [4]
CO/N=C1\C(=O)N(CCn2cc(CN3CCN(c4c(F)cc5c(=O)c(C(=O)O)cn(C6CC6)c5c4OC)CC3C)nn2)c2ccccc21 (centres undefined)	0.78 (≈ 1.18 µM)	62.5 (≈ 94.9 µM)		
COc1c(N2CCN(Cc3cn(CCN4C(=O)/C(=N\O)c5ccccc54)nn3)C(C)C2)c(F)cc2c(=O)c(C(=O)O)cn(C3CC3)c12 (centres undefined)	3.12 (≈ 4.84 µM)	250 (≈ 388 µM)		
CO/N=C1\C(=O)N(CCn2cc(CN3CCN(c4c(F)cc5c(=O)c(C(=O)O)cn(C6CC6)c5c4OC)CC3C)nn2)c2ccc(Cl)cc21 (centres undefined)	0.1 (≈ 0.144 µM)	7.8 (≈ 11.3 µM)	4 - 8	4 - 8
COc1c(N2CCNC(C)C2)c(F)cc2c(=O)c(C(=O)O)cn(C3CC3)c12 (centres undefined) [GATIFLOXACIN]	0.78 (≈ 2.08 µM)			
COc1c(N2CCN(Cc3cn(CCN4C(=O)C(=O)c5ccccc54)nn3)C(C)C2)c(F)cc2c(=O)c(C(=O)O)cn(C3CC3)c12 (centres undefined)	1.56 (≈ 2.48 µM)	125 (≈ 199 µM)		
CO/N=C1\C(=O)N(CCn2cc(CN3CCN(c4c(F)cc5c(=O)c(C(=O)O)cn(C6CC6)c5c4OC)CC3C)nn2)c2ccc(C)cc21 (centres undefined)	1.56 (≈ 2.32 µM)	31.2 (≈ 46.4 µM)		
COc1c(N2CCN(Cc3cn(CCN4C(=O)C(=O)c5cc(Cl)ccc54)nn3)C(C)C2)c(F)cc2c(=O)c(C(=O)O)cn(C3CC3)c12 (centres undefined)	0.39 (≈ 0.587 µM)	62.5 (≈ 94.1 µM)		
CO[C@H]1/C=C/O[C@@]2(C)Oc3c(C)c(O)c4c(O)c(c(/C=N/N5CCN(C)CC5)c(O)c4c3C2=O)NC(=O)/C(C)=C\C=C\[C@H](C)[C@H](O)[C@@H](C)[C@@H](O)[C@@H](C)[C@H](OC(C)=O)[C@@H]1C [RIFAMPIN]	0.39 (≈ 0.474 µM)			
COc1c(N2CCN(Cc3cn(CCN4C(=O)C(=O)c5cc(F)ccc54)nn3)C(C)C2)c(F)cc2c(=O)c(C(=O)O)cn(C3CC3)c12 (centres undefined)	0.78 (≈ 1.2 µM)	125 (≈ 193 µM)		
COc1c(N2CCN(Cc3cn(CCN4C(=O)/C(=N\O)c5cc(F)ccc54)nn3)C(C)C2)c(F)cc2c(=O)c(C(=O)O)cn(C3CC3)c12 (centres undefined)	1.56 (≈ 2.35 µM)	7.8 (≈ 11.8 µM)		
COc1c(N2CCN(Cc3cn(CCN4C(=O)C(=O)c5cc(C)ccc54)nn3)C(C)C2)c(F)cc2c(=O)c(C(=O)O)cn(C3CC3)c12 (centres undefined)	1.56 (≈ 2.42 µM)	250 (≈ 388 µM)		
NNC(=O)c1ccncc1 [ISONIAZID]	0.05 (≈ 0.365 µM)			
CO/N=C1\C(=O)N(CCn2cc(CN3CCN(c4c(F)cc5c(=O)c(C(=O)O)cn(C6CC6)c5c4OC)CC3C)nn2)c2ccc(F)cc21 (centres undefined)	0.2 (≈ 0.296 µM)	7.8 (≈ 11.5 µM)		
COc1c(N2CCN(Cc3cn(CCN4C(=O)/C(=N\O)c5cc(C)ccc54)nn3)C(C)C2)c(F)cc2c(=O)c(C(=O)O)cn(C3CC3)c12 (centres undefined)	6.25 (≈ 9.49 µM)	62.5 (≈ 94.9 µM)		
COc1c(N2CCN(Cc3cn(CCN4C(=O)/C(=N\O)c5cc(Cl)ccc54)nn3)C(C)C2)c(F)cc2c(=O)c(C(=O)O)cn(C3CC3)c12 (centres undefined)	0.78 (≈ 1.15 µM)	31.2 (≈ 45.9 µM)		

From ChEMBL document CHEMBL4118076, “Azide-alkyne cycloaddition towards 1H-1,2,3-triazole-tethered gatifloxacin and isatin conjugates: Design, synthesis and in vitro anti-mycobacterial evaluation” (Eur J Med Chem, 2017)
